CHRM4 antagonist: human M4 muscarinic receptor antagonists, primary screen, CHO cells, Fluo-8 calcium fluorescence; inhibition, % at 3 µM; 0.73% of 360,000 active; Muscarinic acetylcholine receptor M4 (Homo sapiens), P08173; CHO-hM4 cells, ACh EC80;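 active = inhibition above its plate's cutoff, the mean inhibition of sample wells plus 3 SD, cut at about 27% in these data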
Target sequence (P08173 whole entry, looked up): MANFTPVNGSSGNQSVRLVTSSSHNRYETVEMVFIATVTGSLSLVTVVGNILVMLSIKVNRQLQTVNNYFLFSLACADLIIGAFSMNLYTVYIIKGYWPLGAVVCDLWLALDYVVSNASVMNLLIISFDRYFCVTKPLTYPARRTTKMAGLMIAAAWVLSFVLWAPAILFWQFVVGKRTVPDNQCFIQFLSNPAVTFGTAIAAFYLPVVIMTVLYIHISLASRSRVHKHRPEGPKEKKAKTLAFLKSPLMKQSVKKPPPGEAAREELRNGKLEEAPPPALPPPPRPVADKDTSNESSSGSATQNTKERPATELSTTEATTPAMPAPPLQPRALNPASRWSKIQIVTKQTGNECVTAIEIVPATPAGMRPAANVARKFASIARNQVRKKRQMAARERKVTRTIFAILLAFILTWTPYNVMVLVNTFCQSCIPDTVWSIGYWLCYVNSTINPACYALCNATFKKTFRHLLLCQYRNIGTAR
TAAR1 ag: human TAAR1 agonists, primary screen, Fluo-8 calcium fluorescence, CHO RD-HGA16 cells; vehicle wells 0%, saturating PEA agonist 100%; 0.99% of 360,000 active; activation, % at 3 µM;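 active = activation above the mean activation of all test compounds in the run plus 3 SD, cut at about 38% in these data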
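System: CHO-derived RD-HGA16 cells with stable Gα16 and human TAAR1. Times: 17-24 h plating, Fluo-8 75 min 37 °C, 30 min RT. Measured by: calcium-sensitive Fluo-8 signal, excitation 470-495, emission 515-575 nm. Read-out basis: % activation relative to PEA EC100 response. Control set: DMSO and PEA EC100. Repeats: no replicates (n 1).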
TAAR1 antagonist: human TAAR1 antagonists, primary screen, Fluo-8 calcium fluorescence, CHO RD-HGA16 cells | inhibition, % at 3 µM | 1.5% of 360,000 active | Trace amine-associated receptor 1 (Homo sapiens), Q96RJ0 | antagonist;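 active = inhibition above a per-plate cutoff, the mean inhibition of test compounds on that plate plus 3 SD, cut at about 49% in these data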
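System: CHO RD-HGA16 cells bearing hTAAR1. Reagent: EC80 β-phenethylamine stimulus. Schedule: seeding 17-24 h prior, 75-min 37 °C, 30-min RT dye loading. Signal: Fluo-8 intracellular calcium dye fluorescence, real-time kinetic reads. Read-out: % inhibition from peak post-agonist over basal fluorescence ratio. Benchmarks: vehicle wells and EC80 agonist wells. Replicates: n of 1.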
M4 ag: human M4 muscarinic receptor agonists, primary screen, CHO-K1 cells, Fluo-8 calcium fluorescence; 0.14% of 360,000 active; AID 624127, 2012; activation, % at 3 µM; CHO-K1 hM4/Gqi5; vehicle 0%, full acetylcholine response 100%; Muscarinic acetylcholine receptor M4 (Homo sapiens), P08173;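 active = activation above the run mean over all test wells plus 3 SD, cut at about 32% in these data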;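 note: peak over basal fluorescence ratio per well then scaled between controls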
M4 PAM: human M4 muscarinic receptor positive allosteric modulators, primary screen, CHO-K1 cells, Fluo-8 calcium fluorescence | activation, % at 3 µM | AID 624126, 2012 | 0.4% of 360,000 active | Muscarinic acetylcholine receptor M4 (Homo sapiens), P08173 | CHO-K1 hM4/Gqi5, ACh EC20; 0% = ACh EC20, 100% = maximal ACh;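 active = activation above its plate's cutoff, the mean activation of sample wells plus 3 SD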
Each line names hits and unclear results; the compound was inactive in the other large screens; ! = not confirmed by another sample. Most compounds without a hit are left out; they make up all but 3% or so of the library.

Nc1cccc(-c2csc(-n3ncc(C(=O)O)c3C(F)(F)F)n2)c1	M4 PAM 17.0
CN(C)CCCNC(=S)NCC(c1ccc(Cl)cc1Cl)c1c[nH]c2ccccc12 (stereo unspecified)	CHRM4 antagonist 28.8
O=C(/C=C/c1cccnc1)c1ccc(NC(=O)c2cccc(Br)c2)cc1	none
Cn1nc(C(C)(C)C)cc1C(=O)N1CCCCC1c1cc(C(=O)Nc2ccc(F)c(Cl)c2)no1 (stereo unspecified)	none
CSc1ccc(CN(C)C(=O)c2cc(S(=O)(=O)NCc3ccccc3)ccc2C)cc1	TAAR1 antagonist 48.7
COc1cc(C(O)c2nc(-c3ccc(N(C)C)cc3)cs2)ccc1F (stereo unspecified)	M4 ag 41 (no result: TAAR1 ag, TAAR1 antagonist)
CCNc1nc(NC(C)(C)C)nc(N(C#N)CC)n1	CHRM4 antagonist 61
Cc1cc(Br)cn2c(Cc3ccccc3C(F)(F)F)c(-c3ccc(F)cc3)nc12	none (no result: CHRM4 antagonist, M4 ag, M4 PAM)
O=c1nccc(N/N=C/c2ccccc2O)[nH]1	TAAR1 ag 38
CC(C)Oc1cccc(-c2cc(C(=O)N3CCN(c4ncccn4)CC3)c3ccccc3n2)c1	CHRM4 antagonist 34, TAAR1 antagonist 52
CSc1ccc2c(c1)C(N1CCN(C)CC1)Cc1ccccc1S2 (stereo unspecified)	CHRM4 antagonist 55
CC(NCc1ccc2c(c1)OCO2)C(=O)N1CCc2ccccc21 (stereo unspecified)	M4 PAM 23
COc1ccccc1N1CN(Cc2ccccc2)CNC1=S	none
COC(=O)C1CCN(C(=O)c2cc(-c3ccc(Cl)s3)nc3ccccc23)CC1	TAAR1 antagonist 57
Cc1cccn2c(CNCCc3ccco3)c(C(=O)N3CCOCC3)nc12	TAAR1 ag 43
Cc1ccc2cc(CNC[C@H]3O[C@@H](n4cc(C)c(=O)[nH]c4=O)C[C@@H]3O)c(N3CCOCC3)nc2c1	none
CCN=C1S/C(=C\c2cn(CC(=O)NCc3ccco3)c3ccccc23)C(=O)N1CC	TAAR1 antagonist 49
C[C@H](O)[C@@H]1C(=O)N2CCc3c([nH]c4cccc(-c5ccccc5)c34)[C@@H]2C[C@@H]1N(C)C(=O)NC1CCCCC1	none (no result: CHRM4 antagonist, M4 ag, M4 PAM)
CCOC(=O)c1cc(=O)nc(N)s1	none
C[C@@H]1CCCCO[C@@H](CN(C)CC2CCCCC2)[C@@H](C)CN([C@H](C)CO)C(=O)c2cc(NC(=O)Nc3ccc4c(c3)OCO4)ccc2O1	none (no result: CHRM4 antagonist, M4 ag, M4 PAM)
O=C(NNC(=O)C12CC3CC(CC(C3)C1)C2)c1cccc([N+](=O)[O-])c1	none
C[C@@H]1Cn2cnc(C(=O)N[C@@H](C)c3ccccc3)c2C(=O)N1	none
COc1ccc2c(c1)CCc1c(C(=O)Nc3ccc(OC)c(OC)c3)noc1-2	TAAR1 antagonist 51
CC(C)=CCCC(C)c1cc(C(=O)NCCc2ccc(O)cc2)c(N)s1 (stereo unspecified)	TAAR1 ag 40
COC(=O)[C@]12C[C@H](CC(=O)NCc3cccs3)C(=O)N(Cc3ccccc3)C1=C[C@H](C(C)(C)C)O[C@@H]2C	none (no result: CHRM4 antagonist, M4 ag, M4 PAM)
CCN(CC)CCC(O)(c1ccccc1)C1CCCCC1 (stereo unspecified)	CHRM4 antagonist 85
Cc1ccc(C(C(=O)NC2CCCCC2)N2CCCC2)cc1 (stereo unspecified)	none
O=C(C(=O)N1CCC(CNS(=O)(=O)c2ccc(F)cc2)CC1)c1cccs1	none (no result: CHRM4 antagonist, M4 ag, M4 PAM)
O=C(N/N=C/c1cccnc1)c1ccc(NC(=O)c2ccccc2Cl)cc1	TAAR1 antagonist 50.4
COc1cccc(NC(=O)C2(C)CCN2C(=O)C2CCCCC2)c1 (stereo unspecified)	none
CCC(=O)c1ccc(OCC(=O)OCC(=O)Nc2cccc(S(=O)(=O)N3CCCC3)c2)cc1	none
Clc1ccc2[nH]c3c(NCC4CCCO4)ncnc3c2c1 (stereo unspecified)	TAAR1 antagonist 53.9 (no result: CHRM4 antagonist, M4 ag, M4 PAM)
CCC(C(=O)NCc1ccc(F)cc1)N(Cc1ccco1)C(=O)c1snc(C(N)=O)c1N (stereo unspecified)	none
CCOC(=O)C1C(C(=O)OCC)C(C)(C)C1N(C)C (stereo unspecified)	none
Cc1nc(-c2ccccc2)sc1C(=O)NS(=O)(=O)c1ccc(CN2CCN(c3ccccc3)CC2)cc1	none
COC(=O)c1c(-c2ccc(S(C)(=O)=O)cc2)sc2ccc(OC)cc12	TAAR1 antagonist 49.2
CCOc1ccc(N(CC(=O)NCCc2ccccc2)C(=O)c2csnn2)cc1	M4 PAM 16
O=S(=O)(c1ccccc1)N1CCCc2nc(-c3ccc(F)cc3)ccc21	none (no result: CHRM4 antagonist, M4 ag, M4 PAM)
Cc1ccc(NC(=O)c2cc(N3C(=O)C=CC3=O)ccc2N2CCOCC2)cc1Cl	TAAR1 antagonist 51
CCOC(=O)c1c(-c2ccc(C)o2)csc1NC(=O)COC(=O)c1cccs1	CHRM4 antagonist 29.2
CC1CCCN(C(c2ccccc2)c2sc3ncnn3c2O)C1 (stereo unspecified)	none
Cc1nn(C)c(C)c1N1C(=O)c2cccc3c(N)ccc(c23)C1=O	CHRM4 antagonist 28.0, TAAR1 ag 124.3, TAAR1 antagonist 64.0, M4 ag 82.1
O=C1CSC(c2ccccc2F)N1c1ccccc1 (stereo unspecified)	M4 ag 37
CN1CCCCC(NC(=O)CCl)C1=O (stereo unspecified)	none (no result: CHRM4 antagonist, M4 ag, M4 PAM)
Cn1nnnc1SCc1ccc(C(=O)Nc2ccccc2F)cc1	none
O=C(COC(=O)Cc1cccc(C(F)(F)F)c1)NCc1ccco1	M4 PAM 32
CN(C[C@H](Cc1ccccc1)N(C[C@@H](Cc1cccc2ccccc12)N(CCc1ccccc1)N=O)N=O)N=O	TAAR1 ag 40.7
O=C(C[n+]1ccccc1)Nc1ccc(Oc2ccccc2)cc1	CHRM4 antagonist 47
O=C(CCc1nc(-c2cccs2)no1)Nc1cnc2ccccc2c1	TAAR1 ag 42
O=C(c1cccc(Cl)c1)N1CCN(c2ncccn2)CC1	none
CN(C)C(C)(C)C#CCC(c1ccccc1)c1ccccc1	CHRM4 antagonist 38
